Experimental data as given in ChEMBL document CHEMBL4610044, “Synthesis and biological evaluation of novel indole-pyrazoline hybrid derivatives as potential topoisomerase 1 inhibitors” (Bioorg Med Chem Lett, 2020).
Calls of active or inactive are those of the source. The rule behind the calls is not given here.

How the values were obtained:
Supercoiled DNA [1] = experiment: Binding affinity to supercoiled DNA (unknnown origin) at 50 uM by SPR assay; assay type: nucleic-acid assay
[2] = target: T1, DNA topoisomerase 1 (Homo sapiens) (UniProt P11387); experiment: Poison activity at Top1 (unknown origin) assessed as decrease in relaxed supercoiled DNA at 25 uM by […] based agarose gel electrophoresis relative to control; design: scale not given: the % may be the effect or the level left
T1 sequence (whole entry): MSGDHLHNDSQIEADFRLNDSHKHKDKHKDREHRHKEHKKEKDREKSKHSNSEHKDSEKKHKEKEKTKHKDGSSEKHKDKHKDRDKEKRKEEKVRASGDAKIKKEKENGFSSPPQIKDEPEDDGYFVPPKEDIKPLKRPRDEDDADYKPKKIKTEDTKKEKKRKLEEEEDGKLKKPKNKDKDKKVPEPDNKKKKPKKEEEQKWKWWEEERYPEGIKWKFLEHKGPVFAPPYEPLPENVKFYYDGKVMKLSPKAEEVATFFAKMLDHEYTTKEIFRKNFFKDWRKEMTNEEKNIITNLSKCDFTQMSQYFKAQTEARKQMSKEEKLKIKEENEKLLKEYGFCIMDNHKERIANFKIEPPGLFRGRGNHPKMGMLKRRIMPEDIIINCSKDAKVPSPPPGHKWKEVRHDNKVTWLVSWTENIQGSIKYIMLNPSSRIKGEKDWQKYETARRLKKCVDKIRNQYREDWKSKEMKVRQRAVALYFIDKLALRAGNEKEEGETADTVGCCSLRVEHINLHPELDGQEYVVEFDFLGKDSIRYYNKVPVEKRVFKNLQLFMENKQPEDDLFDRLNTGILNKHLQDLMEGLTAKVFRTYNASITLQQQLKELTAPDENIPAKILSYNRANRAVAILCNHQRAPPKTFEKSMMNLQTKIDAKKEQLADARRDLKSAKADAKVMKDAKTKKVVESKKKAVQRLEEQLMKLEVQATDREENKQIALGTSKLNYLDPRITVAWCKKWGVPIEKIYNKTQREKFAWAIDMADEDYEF

[3] = target: T1, DNA topoisomerase 1 (Homo sapiens); experiment: Poison activity at Top1 (unknown origin) assessed as increase in supercoiled DNA at 125 uM by ethidium bromide staining based agarose gel electrophoresis relative to control
[4] = target: T1, DNA topoisomerase 1 (Homo sapiens); experiment: Poison activity at Top1 (unknown origin) assessed as decrease in relaxed supercoiled DNA at 300 uM
How it was run: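 The screen used a Top1-mediated relaxation assay, with compounds at 300 µM and camptothecin as positive control. Supercoiled and relaxed/Top1-bound DNA were resolved as separate bands on agarose gel.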

[5] = target: T1, DNA topoisomerase 1 (Homo sapiens); experiment: Poison activity at Top1 (unknown origin) assessed as increase in supercoiled DNA by ethidium bromide staining based agarose gel electrophoresis
How it was run: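 In a semi-quantitative Top1 relaxation assay, compound was tested at several concentrations, including 25 and 125 µM, and camptothecin at 1, 5, 25 and 125 µM. Supercoiled DNA was quantified from gel bands as a percentage of total DNA.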

[6] = target: T1, DNA topoisomerase 1 (Homo sapiens); experiment: Poison activity at Top1 (unknown origin) assessed as increase in supercoiled DNA at 25 uM by […] relative to control
DNA = experiment: Binding affinity at Escherichia coli pBR322 DNA assessed as unwinding of supercoiled DNA incubated for 30 mins in presence of topoisomerase 1 by agarose gel based electrophoresis; assay type: nucleic-acid assay
Supercoiled DNA [7] = experiment: Binding affinity to supercoiled DNA (unknown origin) by SPR assay; assay type: nucleic-acid assay

For `COc1ccc(C2CC(c3cn(S(=O)(=O)c4ccccc4)c4ccccc34)=NN2c2ccccc2)cc1` (stereo not drawn), the Activity (Supercoiled DNA [1]) was “inactive” and the Activity [2] was 40 to 79%.
For `CC(C)c1ccc(C2CC(c3cn(S(=O)(=O)c4ccccc4)c4ccccc34)=NN2c2ccccc2)cc1` (stereo not drawn), the Activity (Supercoiled DNA [1]) was “inactive” and the Activity [2] was 40 to 79%.
`O=S(=O)(c1cccc2ccccc12)n1cc(C2=NN(c3ccccc3)C(c3ccccc3Br)C2)c2ccccc21` (stereo not drawn) was tested, and the Activity (Supercoiled DNA [1]) was “inactive” and the Activity [2] was < 40%.
For `Cc1ccc(S(=O)(=O)n2cc(C3=NN(c4ccccc4)C(c4cccc5ccccc45)C3)c3ccccc32)cc1` (stereo not drawn), the Activity (Supercoiled DNA [1]) was “inactive” and the Activity [2] was 40 to 79%.
For `O=S(=O)(c1cccc2ccccc12)n1cc(C2=NN(c3ccccc3)C(c3cccc4ccccc34)C2)c2ccccc21` (stereo not drawn), the Activity (Supercoiled DNA [1]) was “inactive” and the Activity [2] was < 40%.
`O=S(=O)(c1cccc2ccccc12)n1cc(C2=NN(c3ccccc3)C(c3ccccc3)C2)c2ccccc21` (stereo not drawn) was tested, and the Activity (Supercoiled DNA [1]) was “inactive” and the Activity [2] was < 40%.
`COc1cc(C2CC(c3cn(S(=O)(=O)c4ccccc4)c4ccccc34)=NN2c2ccccc2)cc(OC)c1OC` (stereo not drawn) was tested, and the Activity (Supercoiled DNA [1]) was “inactive” and the Activity [2] was 40 to 79%.
For `CC[C@@]1(O)C(=O)OCc2c1cc1n(c2=O)Cc2cc3ccccc3nc2-1`, the Activity [3] was 48%.
For `Cc1ccc(C2CC(c3cn(S(=O)(=O)c4ccccc4)c4ccccc34)=NN2c2ccccc2)cc1` (stereo not drawn), the Activity (Supercoiled DNA [1]) was “inactive”, the Activity [4] was “Active” and the Activity [2] was < 40%.
For `O=[N+]([O-])c1cccc(C2CC(c3cn(S(=O)(=O)c4ccccc4)c4ccccc34)=NN2c2ccccc2)c1` (stereo not drawn), the Activity (Supercoiled DNA [1]) was “inactive” and the Activity [2] was < 40%.
For `Cc1ccc(S(=O)(=O)n2cc(C3=NN(c4ccccc4)C(c4ccccc4Br)C3)c3ccccc32)cc1` (stereo not drawn), the Activity (Supercoiled DNA [1]) was “inactive” and the Activity [2] was < 40%.
For `CC(C)c1ccc(C2CC(c3cn(S(=O)(=O)c4cccc5ccccc45)c4ccccc34)=NN2c2ccccc2)cc1` (stereo not drawn), the Activity (Supercoiled DNA [1]) was “inactive” and the Activity [2] was 40 to 79%.
With `COc1ccc(C2CC(c3cn(S(=O)(=O)c4ccc(C)cc4)c4ccccc34)=NN2c2ccccc2)cc1` (stereo not drawn) the Activity (Supercoiled DNA [1]) was “inactive” and the Activity [2] was < 40%.
With `O=S(=O)(c1cccc2ccccc12)n1cc(C2=NN(c3ccccc3)C(c3ccc(Cl)cc3)C2)c2ccccc21` (stereo not drawn) the Activity (Supercoiled DNA [1]) was “inactive” and the Activity [2] was < 40%.
For `O=S(=O)(c1ccccc1)n1cc(C2=NN(c3ccccc3)C(c3cccc4ccccc34)C2)c2ccccc21` (stereo not drawn), the Activity (Supercoiled DNA [1]) was “inactive”, the Activity [5] was “Dose-dependent effect” and the Activity [6] was 61%. The Activity [3] was 74%, the Activity (DNA) was “inactive” and the Activity [2] was > 80%.
With `COc1cc(C2CC(c3cn(S(=O)(=O)c4ccc(C)cc4)c4ccccc34)=NN2c2ccccc2)cc(OC)c1OC` (stereo not drawn) the Activity (Supercoiled DNA [1]) was “inactive” and the Activity [2] was 40 to 79%.
`Cc1ccc(S(=O)(=O)n2cc(C3=NN(c4ccccc4)C(c4ccc(C(C)C)cc4)C3)c3ccccc32)cc1` (stereo not drawn) was tested, and the Activity (Supercoiled DNA [1]) was “inactive” and the Activity [2] was < 40%.
`O=S(=O)(c1ccccc1)n1cc(C2=NN(c3ccccc3)C(c3ccccc3)C2)c2ccccc21` (stereo not drawn) was tested, and the Activity (Supercoiled DNA [1]) was “inactive” and the Activity [2] was 40 to 79%.
With `Brc1ccccc1C1CC(c2c[nH]c3ccccc23)=NN1c1ccccc1` (stereo not drawn) the Activity (Supercoiled DNA [1]) was “inactive”, the Activity [4] was “Active” and the Activity [2] was < 40%.
In the case of `Cc1ccc(S(=O)(=O)n2cc(C3=NN(c4ccccc4)C(c4ccccc4)C3)c3ccccc32)cc1` (stereo not drawn), the Activity (Supercoiled DNA [1]) is reported as “inactive” and the Activity [2] is reported as 40 to 79%.
For `O=S(=O)(c1ccccc1)n1cc(C2=NN(c3ccccc3)C(c3ccc(Cl)cc3)C2)c2ccccc21` (stereo not drawn), the Activity (Supercoiled DNA [1]) was “inactive” and the Activity [2] was < 40%.
In the case of `O=S(=O)(c1ccccc1)n1cc(C2=NN(c3ccccc3)C(c3ccccc3Br)C2)c2ccccc21` (stereo not drawn), the Activity (Supercoiled DNA [1]) is reported as “inactive” and the Activity [2] is reported as < 40%.
For `CC[n+]1c(-c2ccccc2)c2cc(N)ccc2c2ccc(N)cc21` [HOMIDIUM BROMIDE], the Kd (Supercoiled DNA [7]) was 1200 nM and the Activity (DNA) was “Active”.
In the case of `COc1ccc(C2CC(c3cn(S(=O)(=O)c4cccc5ccccc45)c4ccccc34)=NN2c2ccccc2)cc1` (stereo not drawn), the Activity (Supercoiled DNA [1]) is reported as “inactive” and the Activity [2] is reported as < 40%.
